The source made the active and inactive calls.
Key:
HEK293T = test: Binding affinity to Brd2-H2A.Z protein-protein interaction in human 293T cells at 200 nM for 2 hrs by Western blotting analysis; assay type: cell-based
Method in brief: (§1)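 293T cells transfected with Flag-H2A.Z or Flag-H2A (for line 5, co-transfected with YFP-Brd2), treated with 200 nM for 2 hrs (DMSO vehicle) before harvest. Read-out by Western blot of input and of Flag IP of MNase-digested mononucleosomes, overnight at 4°C on M2-agarose.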

HEK-293T [1] = test: Effect on human 293T cells assessed as increase in histone acetylation at 200 nM for 2 hrs by Western blotting analysis; assay type: functional, cell-based; method in brief: as §1
HEK-293T [2] = test: Effect on human 293T cells expressing YFP-Brd2 assessed as increase in protein immunoprecipitated cells at 200 nM for 2 hrs; assay type: functional, cell-based; method in brief: as §1
LNCaP [3] = test: Antiproliferative activity against human LNCaP cells for 24 hrs by MTS assay; assay type: functional, cell-based; conditions: dose 125-500 nM
Method in brief: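 LNCaP cells seeded in 96-well plates and grown 24 hrs, then exposed to a range of concentrations (DMSO vehicle control) for 24 hrs. MTS reagent added and absorbance read at 490 nm.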

LNCaP [4] = test: Effect on DHT stimulated human LNCaP cells assessed as decrease in histone acetylation at 125 to 250 nM measured for 60 mins by ChIP analysis; assay type: functional, cell-based; conditions: dose 125-250 nM
LNCaP [5] = test: Effect on human LNCaP cells assessed as decrease in KLK2 mRNA expression pretreated with compound for 24 hrs followed by androgen stimulation for 24 hrs by RT-qPCR analysis; assay type: functional, cell-based; conditions: dose 125-500 nM
Method in brief: (§2)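 LNCaP cells grown 72 hrs in phenol-red-free RPMI with 5% charcoal-stripped FBS, pretreated with compound, then stimulated with 10 nM DHT (ethanol vehicle for controls). Transcript levels measured by RT-qPCR.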

LNCaP [6] = test: Effect on human LNCaP cells assessed as decrease in PSA mRNA expression pretreated with compound for 24 hrs followed by androgen stimulation for 24 hrs by RT-qPCR analysis; assay type: functional, cell-based; conditions: dose 125-500 nM; method in brief: as §2
LNCaP [7] = test: Inhibition of Brd2-PSA protein-protein interaction in DHT stimulated human LNCaP cells at 125 to 250 nM measured for 60 mins by ChIP analysis; assay type: cell-based; conditions: dose 125-250 nM
Method in brief: (§3)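 LNCaP cells held 72 hrs in phenol-red-free RPMI with 5% charcoal-stripped FBS, pretreated with compound, then stimulated with 10 nM DHT (ethanol control). Brd2 occupancy at enhancer and promoter regions measured by ChIP 60 min after stimulation.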

LNCaP [8] = test: Inhibition of Brd2-KLK2 protein-protein interaction in DHT stimulated human LNCaP cells at 125 to 250 nM measured for 60 mins by ChIP analysis; assay type: cell-based; conditions: dose 125-250 nM; method in brief: as §3
LNCaP [9] = test: Inhibition of Brd2-H2A.Z protein-protein interaction in human LNCaP cells at 125 to 250 nM by Western blotting analysis; assay type: cell-based; conditions: dose 125-250 nM

CC(/C=C/C(=O)NO)=C\[C@@H](C)C(=O)c1ccc(N(C)C)cc1
active: Activity (HEK293T) | Activity (HEK-293T [1]) | Activity (HEK-293T [2])

Cc1sc2c(c1C)C(c1ccc(Cl)cc1)=N[C@@H](CC(=O)OC(C)(C)C)c1nnc(C)n1-2
active: Activity (LNCaP [3]) Dose-Dependent Effect | Activity (LNCaP [4]) | Activity (LNCaP [5]) Dose-Dependent Effect | Activity (LNCaP [6]) Dose-Dependent Effect | inhibition (LNCaP [7]) | inhibition (LNCaP [8]) | inhibition (LNCaP [9])
